Screens (PubChem)
PHOSPHO1 inh: blocks human PHOSPHO1 phosphatase activity | recombinant PHOSPHO1, absorbance phosphatase assay | inhibition, % at 13.3 µM | 290,000 compounds, 1.1% hits; in the data active = inhibition above about 60%
Target sequence (Q8TCT1 whole entry, looked up): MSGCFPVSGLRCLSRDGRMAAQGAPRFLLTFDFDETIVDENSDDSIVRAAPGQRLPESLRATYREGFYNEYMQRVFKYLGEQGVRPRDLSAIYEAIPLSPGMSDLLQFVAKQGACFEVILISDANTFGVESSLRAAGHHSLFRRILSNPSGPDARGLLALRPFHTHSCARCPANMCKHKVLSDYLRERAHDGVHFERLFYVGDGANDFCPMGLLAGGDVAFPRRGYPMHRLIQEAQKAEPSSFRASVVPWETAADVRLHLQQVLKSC
core dimer inh: blocks dimerization of HCV core protein; AID 1899; TR-FRET GST/Flag-core106 dimerization, 1536-well; inhibition, % at 5 µM; 300,000 compounds, 0.33% hits;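 active = inhibition above the mean of all tested compounds plus 3 SD, set per screening campaign, cut at about 45% in these data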
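Assay system – GST-tagged and Flag-tagged HCV core protein residues 1-106 · Quantity – core106 proteins, GST 13.5 nM and Flag 17 nM · Benchmarks – unlabelled core106 and no-GST-core106 wells · Read-out basis – percent inhibition of core106 dimerization signal · Detection – time-resolved FRET, ex 340 nm, em 617 and 671 nm · Schedule – 4 h at 22.5 °C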
AI-2 QS mod: modulators of Vibrio harveyi AI-2 quorum sensing system; 300,000 compounds, 0.4% hits; AID 2094; Vibrio harveyi JMH597 AI-2 luminescence/OD600 ratio, 9 h; hits give low values; strain lacks LuxN and CqsS sensors; 0 = neutral-control median; activity change, % at 7.5 µM; in the data active = activity change below about -75%, passing the limit was not always enough; inconclusive = no clear call, values can overlap the other calls;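 also: luminescence divided by OD600 gain over 9 h not by final OD600 alone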
HSF1 inh: HSF1 inhibition. AID 2098. NIH3T3-HGL HSE-luciferase, MG132-induced, luminescence 8 h; hits give low values. 300,000 compounds, 0.77% hits. activity change, negative = inhibition, % at 7.5 µM (by protocol);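 active = more than half of replicate wells show activity change below -50%, luminescence cut by over half; inconclusive = some wells, but at most half, below -50%; inactive = no replicate well below -50%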;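 also: luciferase reports HSF-1 transcriptional activity via heat shock element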
HSF-1 act: increases HSF-1 driven luciferase reporter signal; NIH3T3-HGL HSF-1 luciferase reporter, MG132, 8 h; 100% = twice DMSO control signal; activation, % at 9 µM; 300,000 compounds, 1.7% hits;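 active = mean replicate activation of at least 50% with a set share of replicates each reaching 50%; inconclusive = only one of those two conditions met; inactive = mean below 50% and too few replicates reaching it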
ALR inh: human ALR oxidase inhibition via reduced H2O2; P55789; purified ALR, DTT oxidation, H2O2 HRP-luminol luminescence; inhibition, % (concentration not given with the values); 290,000 compounds, 3.8% hits;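 active = mean replicate inhibition above about 79%, with every replicate also reaching it, limit read from the data; inconclusive = only one of the two criteria met; inactive = mean below limit and not every replicate reaching it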
Target sequence (P55789 whole entry, looked up): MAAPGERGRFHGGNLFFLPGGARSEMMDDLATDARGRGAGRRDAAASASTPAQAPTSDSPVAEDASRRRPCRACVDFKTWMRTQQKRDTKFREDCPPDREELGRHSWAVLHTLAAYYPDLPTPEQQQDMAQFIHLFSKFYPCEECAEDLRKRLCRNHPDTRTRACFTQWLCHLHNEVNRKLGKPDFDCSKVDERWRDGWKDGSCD
Hits are given with their value; . = inactive; ? = inconclusive; / = no result given. In the library only some 6.8% were active in any assay of this set; here they are far more common.

SMILES | PHOSPHO1 inh | core dimer inh | AI-2 QS mod | HSF1 inh | HSF-1 act | ALR inh
COc1ccc(Nc2nc(C(=O)NCCCN3CCOCC3)cs2)cc1 | . | . | . | . | . | 83
Cc1ccc(N=c2ssnc2Cl)cc1 | 101.3 | . | . | . | . | .
CCOc1ncccc1C(=O)NCCCSc1ccccc1 | . | . | . | . | . | .
CNC(=O)c1ccc(-c2sc3nc(N4CCOCC4)c4c(c3c2N)CC(C)(C)OC4)o1 | . | . | . | . | . | 99
CC(C)n1cnc2cc(NC(=O)c3ccco3)ccc21 | . | . | . | . | . | .
Cc1cc(C(=O)CSc2ccc(F)cc2)cc(C)c1OC(=S)N(C)C | . | . | . | -62 | . | .
COc1ccc(S(=O)(=O)CC(=O)c2cc3cc(Br)ccc3oc2=O)cc1 | . | . | . | . | . | .
ONC(=Nc1ccc(Cl)cc1)c1ccc(Cl)cc1 | . | . | . | . | 55 | 78
COc1cc(SC#N)ccc1N=Cc1c(C)[nH]n(-c2cccc3ccccc23)c1=O | . | . | . | . | . | 99
COc1ccccc1Nc1nc(C2(C)CCC(=O)O2)cs1 (stereo not given) | . | . | . | . | . | 96
Cc1cccc(N2CCC(N=CN(C)C)=N2)c1 | . | . | . | . | . | 99
O=C(Cc1ccccc1F)Nc1ccc(S(=O)(=O)N2CCCCC2)cc1 | . | . | . | -64.9 | . | .
CCC1S/C(=C(\C#N)C(=O)NCc2ccco2)N(c2ccc(F)cc2)C1=O (stereo not given) | 76 | . | . | . | . | .
O=C(NC(=O)c1ccccc1Cl)C(=O)Nc1ccc(Cl)cc1 | . | . | . | . | . | .
COc1ccc(C(=O)COC(=O)CNC(=O)c2ccc(OC)cc2)cc1 | . | . | . | . | . | .
COc1cccc(C(=O)Nc2cc3c(cc2Cl)OCCCO3)c1 | . | . | . | . | 54 | .
CCOc1ccc(S(=O)(=O)N2CCCC(C(=O)NC3CCCC3)C2)cc1 (stereo not given) | / | . | . | . | . | .
CCCC(=O)Oc1ccc(C2NC(=O)c3ccccc3O2)cc1 (stereo not given) | . | . | . | . | . | /
O=C(c1cccc(Cl)c1)N(Cc1ccco1)C1CCS(=O)(=O)C1 (stereo not given) | . | . | . | . | . | .
COc1cc(/C=C(\C#N)c2nc3ccccc3[nH]2)cc(OC)c1O | . | . | . | . | . | 99.3
CCOc1ccc(/C=N/n2cc(-c3ccccc3)[nH]c2=S)cc1 | . | . | . | . | . | .
O=C1NC(=O)/C(=C\c2cn(Cc3ccccc3F)c3ccccc23)N1 | . | . | . | . | . | .
CC1(C)COC(/C=C/c2ccc([N+](=O)[O-])cc2)=N1 | . | . | . | . | 118 | /
NS(=O)(=O)c1ccc(NC(=O)/C=C/c2ccco2)cc1 | . | . | . | . | . | 96
O=C(Nc1cnn(Cc2ccc(F)cc2)c1)c1cc(-c2ccco2)on1 | . | . | . | -54 | . | .
SMILES | PHOSPHO1 inh | core dimer inh | AI-2 QS mod | HSF1 inh | HSF-1 act | ALR inh
CC(C)Cc1c2c([nH]c(=S)c1C#N)CCCC2 | . | . | . | . | . | /
O=C(CN1C(=O)NC2(CCCc3ccccc32)C1=O)Nc1cccc(S(=O)(=O)N2CCCCC2)c1 (stereo not given) | . | . | . | . | 58 | .
CCOC(=O)c1cc(C(=O)Nc2ccccc2F)nn1C | . | . | . | . | . | .
COc1ccccc1-n1c(SCC(=O)Nc2ccc(Br)cc2)nc(O)cc1=O | . | . | . | . | . | 99
O=C(O)CCS(=O)(=O)c1nc(-c2cccs2)cc(C(F)(F)F)n1 | . | . | . | . | . | 97.3
Cc1c(-c2nc(N)nc(Nc3ccccc3)n2)oc2ccccc12 | . | . | . | . | 76 | .
CC(C)c1ccccc1NS(=O)(=O)c1cccs1 | . | . | . | . | . | .
COc1ccc(N2CCN(CC(O)c3c[nH]c4ccc(OC)cc34)CC2C)cc1 (stereo not given) | . | . | . | . | . | 100
CCN(CCCNC(=O)CN1C(=O)COc2ccccc21)c1cccc(C)c1 | . | . | . | . | . | 99.4
CCS(=O)(=O)c1nc(S(=O)(=O)c2ccc(C)cc2)c(N2CCC(C)CC2)s1 | . | . | . | -89 | . | .
CCc1nnc(N/N=C/c2ccc(O)c(OC)c2)n1N | . | . | . | . | . | /
COc1cccc(C2=NOC(C(=O)Nc3ccc4c(c3)OCO4)C2)c1OC (stereo not given) | . | . | . | . | . | .
CC(=O)Nc1cccc(-c2csc(Nc3ccc(C)cn3)n2)c1 | . | . | . | . | 67.2 | 98.8
Cc1cc(C)cc(NC(=O)CSc2nc3nc(C)cc(C)c3c(=O)[nH]2)c1 | / | / | / | / | / | 99.1
COCCCN1CCc2[nH]c(=S)[nH]c(=O)c2C1 | . | . | . | . | 58 | /
COc1ccccc1CNCC(c1ccccc1)c1ccccc1 | . | . | . | . | 61 | .
O=C(Nc1ccccc1OCc1ccccc1)c1ccccc1Br | . | . | . | . | . | .
COc1ccc(C(CNC(=O)C(=O)NC2CCCC2)N2CCN(C)CC2)cc1 (stereo not given) | / | . | . | . | . | .
COc1ccc(S(=O)(=O)Nc2cc3c4c(c2)CCN4C(=O)CC3)cc1 | / | . | . | . | . | .
CC1(C(=O)N2CCN(c3ccc([N+](=O)[O-])cc3)CC2)CC1(Cl)Cl (stereo not given) | . | . | . | . | . | .
CSc1nc2ccc(Nc3nc(N4CCOCC4)nc(N4CCOCC4)n3)cc2s1 | . | . | / | / | / | 98
O=[N+]([O-])c1ccc(Cl)cc1NCc1cccnc1 | / | . | . | . | . | .
C=CCC(CC(O)COCCC)C(=O)NNC(=S)Nc1ccccc1 (stereo not given) | . | . | . | . | . | 98.3
O=C(CCC(=O)Nc1ccc(F)cc1)N/N=C/c1ccc(F)cc1 | . | . | . | . | . | .
CC(Oc1ccc2c(-c3ccccc3)cc(=O)oc2c1)C(=O)O (stereo not given) | . | . | . | / | / | .
CCOC(=O)c1[nH]c2ccccc2c1NC(=O)c1cc(OC)c(OC)c(OC)c1 | / | . | . | . | . | .
CC(C)(C)c1ccc(/C=C(\C#N)C(=O)Nc2ccccn2)cc1 | . | . | . | -59 | . | .
